Test results: ChEMBL document CHEMBL1145248, “Design, new synthesis, and calcilytic activity of substituted 3H-pyrimidin-4-ones” (Bioorg Med Chem Lett, 2005)

Molecular target: T1, Extracellular calcium-sensing receptor (Homo sapiens, UniProt P41180)
T1 sequence (P41180 whole entry): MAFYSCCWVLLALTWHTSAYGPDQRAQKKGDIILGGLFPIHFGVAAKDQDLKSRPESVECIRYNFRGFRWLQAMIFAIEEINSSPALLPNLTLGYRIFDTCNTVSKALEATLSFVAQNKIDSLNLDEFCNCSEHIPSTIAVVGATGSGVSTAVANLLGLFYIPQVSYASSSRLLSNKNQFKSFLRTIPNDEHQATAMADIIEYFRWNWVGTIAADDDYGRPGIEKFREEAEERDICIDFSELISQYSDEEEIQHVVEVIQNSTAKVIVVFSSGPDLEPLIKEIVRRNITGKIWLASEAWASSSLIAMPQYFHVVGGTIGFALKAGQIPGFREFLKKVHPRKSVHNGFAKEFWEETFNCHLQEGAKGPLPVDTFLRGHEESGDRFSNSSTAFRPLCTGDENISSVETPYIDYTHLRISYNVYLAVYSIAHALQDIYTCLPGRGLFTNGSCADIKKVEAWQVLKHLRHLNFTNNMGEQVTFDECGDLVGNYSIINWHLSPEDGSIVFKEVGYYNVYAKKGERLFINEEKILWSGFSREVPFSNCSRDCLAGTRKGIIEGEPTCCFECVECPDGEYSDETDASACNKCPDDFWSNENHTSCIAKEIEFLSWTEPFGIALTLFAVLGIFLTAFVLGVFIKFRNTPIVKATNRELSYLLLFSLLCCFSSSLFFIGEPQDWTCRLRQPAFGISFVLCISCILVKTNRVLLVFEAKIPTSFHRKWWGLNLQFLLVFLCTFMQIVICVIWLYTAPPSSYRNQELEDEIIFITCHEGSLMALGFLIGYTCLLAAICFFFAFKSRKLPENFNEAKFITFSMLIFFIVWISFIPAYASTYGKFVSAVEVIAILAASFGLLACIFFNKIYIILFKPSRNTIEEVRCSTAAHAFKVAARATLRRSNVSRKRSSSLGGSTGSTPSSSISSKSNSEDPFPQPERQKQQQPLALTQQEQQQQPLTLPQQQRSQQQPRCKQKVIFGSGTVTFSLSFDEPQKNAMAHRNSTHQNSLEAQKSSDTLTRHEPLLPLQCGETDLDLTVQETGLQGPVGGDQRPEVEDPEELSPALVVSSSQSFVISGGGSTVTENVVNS
Assay: Inhibitory concentration was evaluated for in vitro calcilytic activity against human calcium receptor
Summary of the method: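 HEK 293 4.0-7 cells stably expressing human CaR, loaded with fluo-3. Intracellular Ca2+ rise triggered by raising extracellular Ca2+ from 1.0 to 1.3 mM. Peak fluorescence normalized to the response without compound. Eight concentrations tested in duplicate, top concentration 30 µM. IC50 normalized to an internal reference standard run in parallel in each assay.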

## CCc1c(C)nc(-c2ccccc2O)n(CCc2ccccc2F)c1=O
  IC50: 0.097 µM

## Cc1nc(-c2ccccc2O)n(CCc2cccc(F)c2)c(=O)c1C
  IC50: 0.17 µM

## Cc1nc(-c2ccccc2O)n(CCc2cccc(F)c2)c(=O)c1C(C)C
  IC50: 0.095 µM

## O=c1c2c(nc(-c3ccccc3O)n1CCc1cccc(F)c1)CCC2
  IC50: 0.2 µM

## Cc1cc(=O)n(CCc2ccccc2F)c(-c2ccccc2O)n1
  IC50: 1.6 µM

## O=c1c2c(nc(-c3ccccc3O)n1CCc1ccccc1)CCCC2
  IC50: 0.14 µM

## CCc1c(C)nc(-c2ccccc2O)n(CCc2ccccc2)c1=O
  IC50: 0.1 µM

## Cc1nc(-c2ccccc2O)n(CCc2ccccc2)c(=O)c1C
  IC50: 0.2 µM

## CCCc1c(C)nc(-c2ccccc2O)n(CCc2cccc(F)c2)c1=O
  IC50: 0.14 µM

## Cc1cc(=O)n(CCc2cccc(F)c2)c(-c2ccccc2O)n1
  IC50: 1.1 µM

## Cc1c(C(F)(F)F)nc(-c2ccccc2O)n(CCc2ccccc2)c1=O
  IC50: 0.8 µM

## Cc1cc(=O)n(CCc2ccccc2)c(-c2ccccc2O)n1
  IC50: 1.9 µM

## O=c1c2c(nc(-c3ccccc3O)n1CCc1ccccc1)CCC2
  IC50: 0.2 µM
